In ChEMBL document CHEMBL4715736, “Identification of anticancer agents based on the thieno[2,3-b]pyridine and 1H-pyrazole molecular scaffolds” (2016):

Tests used:
Type in all cases: functional
SK-OV-3 [1] = test: Growth inhibition of human SK-OV-3 cells assessed as cell growth at 0.1 uM incubated for 48 hrs by sulforhodamine B assay relative to control; conditions: read-out: Activity
SK-MEL-2 [2] = test: Growth inhibition of human SK-MEL-2 cells assessed as cell growth at 0.1 uM incubated for 48 hrs by sulforhodamine B assay relative to control; conditions: read-out: Activity
SF-295 = test: Growth inhibition of human SF-295 cells assessed as cell growth at 1 uM incubated for 48 hrs by sulforhodamine B assay relative to control; conditions: read-out: Activity
UACC-62 = test: Growth inhibition of human UACC-62 cells assessed as cell growth at 100 uM incubated for 48 hrs by sulforhodamine B assay relative to control; conditions: read-out: Activity
NCI/ADR-RES = test: Growth inhibition of human NCI/ADR-RES cells assessed as cell growth at 0.1 uM incubated for 48 hrs by sulforhodamine B assay relative to control; conditions: read-out: Activity
K562 = test: Growth inhibition of human K562 cells assessed as cell growth at 0.1 uM incubated for 48 hrs by sulforhodamine B assay relative to control; conditions: read-out: Activity
SW-620 = test: Growth inhibition of human SW-620 cells incubated for 48 hrs by sulforhodamine B assay
In short: (§1)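 NCI DTP 60-line human tumour panel. Dose-response curves were run only for ligands active in the initial 10 µM screen. GI50 (concentration giving 50% of maximal inhibition of proliferation) and TGI (concentration giving total growth inhibition) were derived from these curves.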

HT-29 = test: Growth inhibition of human HT-29 cells assessed as cell growth at 100 uM incubated for 48 hrs by sulforhodamine B assay relative to control; conditions: read-out: Activity
T47D = test: Growth inhibition of human T47D cells assessed as cell growth at 0.01 uM incubated for 48 hrs by sulforhodamine B assay relative to control; conditions: read-out: Activity
CCRF-CEM = test: Growth inhibition of human CCRF-CEM cells assessed as cell growth at 0.1 uM incubated for 48 hrs by sulforhodamine B assay relative to control; conditions: read-out: Activity
In short: (§2)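 NCI Developmental Therapeutics Program NCI60 panel. Compounds that were active in the 10 µM one-dose screen went on to dose–response testing. Growth at each concentration is expressed relative to untreated control (100%). GI50 (concentration giving 50% of maximal inhibition of proliferation) and TGI (concentration giving total growth inhibition) were derived from the curves.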

A498 = test: Growth inhibition of human A498 cells assessed as cell growth at 1 uM incubated for 48 hrs by sulforhodamine B assay relative to control; conditions: read-out: Activity; in short: as §2
MDA-MB-231 = test: Growth inhibition of human MDA-MB-231 cells assessed as cell growth at 100 uM incubated for 48 hrs by sulforhodamine B assay relative to control; conditions: read-out: Activity
SK-MEL-2 [3] = test: Growth inhibition of human SK-MEL-2 cells incubated for 48 hrs by sulforhodamine B assay; in short: as §1
SK-OV-3 [4] = test: Growth inhibition of human SK-OV-3 cells incubated for 48 hrs by sulforhodamine B assay; conditions: for CC50: read-out: LC50 (the source's name); in short: as §1
SNB-19 = test: Growth inhibition of human SNB-19 cells assessed as cell growth at 0.1 uM incubated for 48 hrs by sulforhodamine B assay relative to control; conditions: read-out: Activity
M14 = test: Growth inhibition of human M14 cells assessed as cell growth at 1 uM incubated for 48 hrs by sulforhodamine B assay relative to control; conditions: read-out: Activity
SN12C = test: Growth inhibition of human SN12C cells assessed as cell growth at 0.01 uM incubated for 48 hrs by sulforhodamine B assay relative to control; conditions: read-out: Activity
RPMI-8226 = test: Growth inhibition of human RPMI-8226 cells assessed as cell growth at 100 uM incubated for 48 hrs by sulforhodamine B assay relative to control; conditions: read-out: Activity
OVCAR-5 [5] = test: Growth inhibition of human OVCAR-5 cells assessed as cell growth at 0.01 uM incubated for 48 hrs by sulforhodamine B assay relative to control; conditions: read-out: Activity
RXF 393 = test: Growth inhibition of human RXF 393 cells assessed as cell growth at 1 uM incubated for 48 hrs by sulforhodamine B assay relative to control; conditions: read-out: Activity
ACHN [6] = test: Growth inhibition of human ACHN cells assessed as cell growth at 100 uM incubated for 48 hrs by sulforhodamine B assay relative to control; conditions: read-out: Activity
SK-MEL-2 [7] = test: Growth inhibition of human SK-MEL-2 cells assessed as cell growth at 0.01 uM incubated for 48 hrs by sulforhodamine B assay relative to control; conditions: read-out: Activity
MDA-MB-435 = test: Growth inhibition of human MDA-MB-435 cells incubated for 48 hrs by sulforhodamine B assay; conditions: for CC50: read-out: LC50 (the source's name)
In short: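 NCI60 panel at the NCI Developmental Therapeutics Program. Only compounds active in the 10 µM screen went to dose-response testing. GI50, the concentration giving 50% of maximal inhibition of proliferation, and TGI, the concentration giving total growth inhibition, were derived from the dose-response curves.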

LOX IMVI = test: Growth inhibition of human LOX IMVI cells assessed as cell growth at 100 uM incubated for 48 hrs by sulforhodamine B assay relative to control; conditions: read-out: Activity
ACHN [8] = test: Growth inhibition of human ACHN cells assessed as cell growth at 0.1 uM incubated for 48 hrs by sulforhodamine B assay relative to control; conditions: read-out: Activity
OVCAR-4 = test: Growth inhibition of human OVCAR-4 cells incubated for 48 hrs by sulforhodamine B assay; conditions: for CC50: read-out: LC50 (the source's name); in short: as §1
OVCAR-8 = test: Growth inhibition of human OVCAR-8 cells assessed as cell growth at 0.1 uM incubated for 48 hrs by sulforhodamine B assay relative to control; conditions: read-out: Activity
DU-145 = test: Growth inhibition of human DU-145 cells assessed as cell growth at 1 uM incubated for 48 hrs by sulforhodamine B assay relative to control; conditions: read-out: Activity; in short: as §2
OVCAR-5 [9] = test: Growth inhibition of human OVCAR-5 cells assessed as cell growth at 0.1 uM incubated for 48 hrs by sulforhodamine B assay relative to control; conditions: read-out: Activity
A549 = test: Growth inhibition of human A549/ATCC cells assessed as cell growth at 0.1 uM incubated for 48 hrs by sulforhodamine B assay relative to control; conditions: read-out: Activity; in short: as §2
HOP-92 = test: Growth inhibition of human HOP-92 cells assessed as cell growth at 100 uM incubated for 48 hrs by sulforhodamine B assay relative to control; conditions: read-out: Activity
CAKI-1 = test: Growth inhibition of human CAKI-1 cells assessed as cell growth at 1 uM incubated for 48 hrs by sulforhodamine B assay relative to control; conditions: read-out: Activity; in short: as §2
ACHN [10] = test: Growth inhibition of human ACHN cells assessed as cell growth at 0.01 uM incubated for 48 hrs by sulforhodamine B assay relative to control; conditions: read-out: Activity
SF-268 = test: Growth inhibition of human SF-268 cells assessed as cell growth at 1 uM incubated for 48 hrs by sulforhodamine B assay relative to control; conditions: read-out: Activity
HOP-62 = test: Growth inhibition of human HOP-62 cells assessed as cell growth at 0.1 uM incubated for 48 hrs by sulforhodamine B assay relative to control; conditions: read-out: Activity

SMILES: Cc1cc(C)c(NC(=O)c2sc3nc4c(cc3c2N)CN(Cc2ccccc2)CC4)c(C)c1
- growth at 0.1 µM (SK-OV-3 [1]): 98%
- growth at 0.1 µM (SK-MEL-2 [2]): 113%
- growth at 1 µM (SF-295): 66%
- growth at 100 µM (UACC-62): -22%
- growth at 0.1 µM (NCI/ADR-RES): 100%
- growth at 0.1 µM (K562): 105%
- GI50 (SW-620): 2.6 µM
- LC50 (concentration killing 50% of cells) (SW-620): > 100 µM
- TGI (SW-620): 17.1 µM
- growth at 100 µM (HT-29): -26%
- growth at 0.01 µM (T47D): 90%
- growth at 0.1 µM (CCRF-CEM): 97%
- growth at 1 µM (A498): 58%
- growth at 100 µM (MDA-MB-231): -11%
- GI50 (SK-MEL-2 [3]): 5.59 µM
- LC50 (SK-MEL-2 [3]): > 100 µM
- TGI (SK-MEL-2 [3]): > 100 µM
- GI50 (SK-OV-3 [4]): 5.35 µM
- TGI (SK-OV-3 [4]): > 100 µM
- CC50 (SK-OV-3 [4]): > 100 µM
- growth at 0.1 µM (SNB-19): 96%
- growth at 1 µM (M14): 78%
- growth at 0.01 µM (SN12C): 104%
- growth at 100 µM (RPMI-8226): -11%
- growth at 0.01 µM (OVCAR-5 [5]): 90%
- growth at 1 µM (RXF 393): 78%
- growth at 100 µM (ACHN [6]): 6%
- growth at 0.01 µM (SK-MEL-2 [7]): 108%
- GI50 (MDA-MB-435): 0.399 µM
- TGI (MDA-MB-435): 4.38 µM
- CC50 (MDA-MB-435): 68.9 µM
- growth at 100 µM (LOX IMVI): -83%
- growth at 0.1 µM (ACHN [8]): 100%
- GI50 (OVCAR-4): 6.72 µM
- TGI (OVCAR-4): > 100 µM
- CC50 (OVCAR-4): > 100 µM
- growth at 0.1 µM (OVCAR-8): 97%
- growth at 1 µM (DU-145): 95%
- growth at 0.1 µM (OVCAR-5 [9]): 96%
- growth at 0.1 µM (A549): 96%
- growth at 100 µM (HOP-92): -7%
- growth at 1 µM (CAKI-1): 76%
- growth at 0.01 µM (ACHN [10]): 97%
- growth at 1 µM (SF-268): 92%

SMILES: CN1CCc2nc3sc(C(N)=O)c(N)c3c(-c3cccs3)c2C1
- growth at 0.1 µM (SK-OV-3 [1]): 92%
- growth at 0.1 µM (SK-MEL-2 [2]): 114%
- growth at 1 µM (SF-295): 100%
- growth at 100 µM (UACC-62): -55%
- growth at 0.1 µM (NCI/ADR-RES): 96%
- growth at 0.1 µM (K562): 97%
- GI50 (SW-620): 4.02 µM
- LC50 (concentration killing 50% of cells) (SW-620): > 100 µM
- TGI (SW-620): > 100 µM
- growth at 100 µM (HT-29): -1%
- growth at 0.01 µM (T47D): 97%
- growth at 0.1 µM (CCRF-CEM): 107%
- growth at 1 µM (A498): 96%
- growth at 100 µM (MDA-MB-231): 26%
- GI50 (SK-MEL-2 [3]): 2.67 µM
- LC50 (SK-MEL-2 [3]): > 100 µM
- TGI (SK-MEL-2 [3]): 6.22 µM
- GI50 (SK-OV-3 [4]): 3.35 µM
- TGI (SK-OV-3 [4]): > 100 µM
- CC50 (SK-OV-3 [4]): > 100 µM
- growth at 0.1 µM (SNB-19): 103%
- growth at 1 µM (M14): 115%
- growth at 0.01 µM (SN12C): 98%
- growth at 100 µM (RPMI-8226): 1%
- growth at 1 µM (RXF 393): 55%
- growth at 0.01 µM (SK-MEL-2 [7]): 107%
- GI50 (MDA-MB-435): 3.13 µM
- TGI (MDA-MB-435): > 100 µM
- CC50 (MDA-MB-435): > 100 µM
- growth at 0.1 µM (HOP-62): 104%
- growth at 100 µM (LOX IMVI): 2%
- GI50 (OVCAR-4): 7.38 µM
- TGI (OVCAR-4): > 100 µM
- CC50 (OVCAR-4): > 100 µM
- growth at 0.1 µM (OVCAR-8): 96%
- growth at 1 µM (DU-145): 108%
- growth at 0.1 µM (A549): 95%
- growth at 100 µM (HOP-92): -1%
- growth at 1 µM (CAKI-1): 82%
- growth at 1 µM (SF-268): 107%
